# Reference: ChEMBL document CHEMBL4373727, “Thienopyrimidinone Derivatives That Inhibit Bacterial tRNA (Guanine37-N1)-Methyltransferase (TrmD) by Restructuring the Active Site with a Tyrosine-Flipping Mechanism” (J Med Chem, 2019)
# Calls of active or inactive are those of the source. The rule behind the calls is not given here.
# Experiments:
# [1] = target: T1, tRNA (guanine-N(1)-)-methyltransferase (Mycobacterium tuberculosis (strain ATCC 25618 / H37Rv)) (UniProt P9WFY7); test: Binding affinity to full length Mycobacterium tuberculosis tRNA (guanine(37)-N1)-methyltransferase expressed in Escherichia coli BL21 (DE3) assessed as thermal stabilization of protein by measuring change in melting temperature at 0.1 mM by SYPRO orange based thermal shift assay
# T1 sequence (whole entry): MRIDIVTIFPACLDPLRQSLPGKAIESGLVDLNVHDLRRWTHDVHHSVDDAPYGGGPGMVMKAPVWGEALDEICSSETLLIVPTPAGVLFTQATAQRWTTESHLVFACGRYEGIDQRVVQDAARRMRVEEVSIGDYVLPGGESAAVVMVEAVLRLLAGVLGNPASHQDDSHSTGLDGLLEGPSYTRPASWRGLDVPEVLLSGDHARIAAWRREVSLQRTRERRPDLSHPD
# Summary of the method: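 Thermal shift: 4 μM TrmD with 5× SYPRO Orange and ligand in 50 mM Tris-HCl pH 8, 150 mM NaCl, 1 mM MgCl2, 1 mM DTT, 0.05% Tween-20. Buffer-only control. Heated from 25 to 95 °C in a real-time PCR instrument, and Tm taken as the unfolding midpoint. Ligand levels: SAH 2 mM, inhibitors 0.1 mM.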
# [2] = target: T2, tRNA (guanine-N(1)-)-methyltransferase (Pseudomonas aeruginosa (strain ATCC 15692 / DSM 22644 / CIP 104116 / JCM14847 / LMG 12228 / 1C / PRS 101 / PAO1), UniProt Q9HXQ1); test: (§1) Inhibition of Pseudomonas aeruginosa tRNA (guanine(37)-N1)-methyltransferase (Leu5 to Asp25 residues) expressed in Escherichia coli BL21 (DE3) Rosetta T1R cells assessed as reduction in S-adenosyl-L-homocysteine production preincubated for 15 mins followed by 1.5 uM of tRNALeu(CAG) substrate and SAM addition and measured after 45 mins by MTase-Glo assay
# T2 sequence (Q9HXQ1 whole entry): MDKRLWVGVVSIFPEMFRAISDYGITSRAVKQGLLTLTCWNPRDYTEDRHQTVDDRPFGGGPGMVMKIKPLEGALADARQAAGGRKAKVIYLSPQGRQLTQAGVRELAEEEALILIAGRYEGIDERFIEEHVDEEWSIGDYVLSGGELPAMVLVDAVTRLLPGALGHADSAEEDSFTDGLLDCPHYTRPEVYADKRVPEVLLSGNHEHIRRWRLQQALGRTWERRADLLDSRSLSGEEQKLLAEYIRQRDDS
# Summary of the method: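 MTase-Glo luminescence assay. 8 nM TrmD preincubated 15 min at ambient temperature with serially diluted inhibitor (0–500 μM) in 50 mM Tris-HCl pH 8.0, 80 mM NaCl, 1 mM MgCl2, 0.5 mM DTT, 0.01% Triton X-100. Reaction with 2 μM SAM and tRNALeu(CAG), 45 min at 37 °C. Detection 30 min in the dark, SAH read against a standard curve. IC50 by nonlinear regression. Two independent experiments in duplicate.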
# [3] = target: T2, tRNA (guanine-N(1)-)-methyltransferase; test: as §1, with “BL21 Rosetta” for “BL21”, “(DE3)” for “(DE3) Rosetta T1R cells”, “4.5” for “1.5”
# Summary of the method: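 tRNA competition: same MTase-Glo assay with 8 nM PaTrmD and 2 μM SAM, 15 min preincubation and 45 min reaction at 37 °C. tRNALeu(CAG) at 1.5, 4.5 or 15 μM. IC50 from dose–response curves, duplicate data points.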
# [4] = test system: Mycobacterium tuberculosis; test: Antibacterial activity against Mycobacterium tuberculosis ATCC 27294 at 100 uM incubated for 7 days; format: functional, organism-based
# Enterococcus faecalis [5] = test: Antibacterial activity against Enterococcus faecalis ATCC 51299 at 100 uM incubated for 24 hrs; format: functional, organism-based
# Summary of the method: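 Single-concentration screen in brain heart infusion broth. Log-phase cells at ~5×10^5 cells/mL were grown with 100 μM compound for 24 h at 37 °C. Growth was read as OD600 and expressed as a percentage of untreated wells. DMSO and blank controls were included.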
# [6] = test system: Mycobacterium tuberculosis; test: Bactericidal activity against Mycobacterium tuberculosis H37Rv assessed as reduction in CFU at 1 to 4 times MIC90 incubated for 7 days; format: functional; conditions: 168 h, read-out: MBC99.9
# Summary of the method: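 Then plated on complete 7H10 agar for CFU. Inoculum plated at time zero. MBC99.9 is a 1000-fold CFU reduction versus the time-zero inoculum.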
# Pseudomonas aeruginosa = test: Antibacterial activity against Pseudomonas aeruginosa PA14 incubated for 24 hrs by serial broth microdilution method; format: functional, organism-based
# Summary of the method: (§2)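 Log-phase cultures from four colonies grown overnight at 37 °C, inoculated at ~5×10^5 cells/mL in cation-adjusted Mueller–Hinton broth with serially diluted compound. Grown 24 h at 37 °C, then OD600 read. MIC50/MIC90 are the concentrations giving 50%/90% growth inhibition relative to drug-free controls. Two independent experiments in duplicate.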
# Acinetobacter baumannii = test: Antibacterial activity against Acinetobacter baumannii ATCC 17961 incubated for 24 hrs by serial broth microdilution method; format: functional; conditions: ATCC 17961, 24 h; summary of the method: as §2
# Staphylococcus aureus = test: Antibacterial activity against methicillin-resistant Staphylococcus aureus ATCC 43300 incubated for 24 hrs by serial broth microdilution method; format: functional; conditions: ATCC 43300, 24 h
# Summary of the method: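 Growth read by OD600. MRSA in cation-adjusted Mueller–Hinton broth, M. smegmatis in complete 7H9. MIC50 and MIC90 are 50% and 90% growth inhibition versus drug-free controls. Two independent experiments, each in duplicate.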
# Escherichia coli [7] = test: Bactericidal activity against Escherichia coli BW25113 assessed as reduction in CFU at 1 to 4 times MIC90 incubated for 24 hrs; format: functional, organism-based
# Klebsiella pneumoniae = test: Antibacterial activity against Klebsiella pneumoniae ATCC 13883 incubated for 24 hrs by serial broth microdilution method; format: functional, organism-based; summary of the method: as §2
# Escherichia coli [8] = test: Antibacterial activity against Escherichia coli BW25113 incubated for 24 hrs by serial broth microdilution method; format: functional, organism-based; summary of the method: as §2
# Salmonella enteritidis = test: Antibacterial activity against Salmonella enteritidis ATCC 13076 incubated for 24 hrs by serial broth microdilution method; format: functional; conditions: Salmonella enterica subsp. enterica serovar Enteritidis; summary of the method: as §2
# [9] = test system: Mycobacterium tuberculosis; test: Antibacterial activity against Mycobacterium tuberculosis ATCC 27294 incubated for 7 days by broth dilution method; format: functional; conditions: ATCC 27294, 168 h
# Summary of the method: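 M. tuberculosis ATCC 27294 in complete 7H9 with 0.05% Tween 80, 0.5% glycerol and 10% ADC. Mid-log cells adjusted to OD600 0.1 and added 1:1 to 2-fold serial compound dilutions (highest 100 μM). Incubated 7 d at 37 °C with shaking at 80 rpm, then OD600 read. Isoniazid positive control. MIC50/MIC90 versus drug-free controls. Biological duplicates.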
# Enterococcus faecalis [10] = test: Antibacterial activity against Enterococcus faecalis ATCC 51299 incubated for 24 hrs by serial broth microdilution method; format: functional, organism-based
# Summary of the method: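 Broth microdilution in brain heart infusion broth, ~5×10^5 cells/mL log-phase inoculum, serial compound dilutions, 24 h at 37 °C, OD600 read-out. MIC50/MIC90 are the concentrations giving 50%/90% growth inhibition relative to drug-free controls. Two independent experiments in duplicate.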
compound,measurement,setting,value
NC1CCN(Cc2ccc(CNC(=O)c3csc4nc[nH]c(=O)c34)cc2)CC1,ΔTm,[1],1 to 13 °C
same,IC50,[2],180 nM
same,IC50,[3],330 nM
same,Activity,[4],inactive
same,Activity,Enterococcus faecalis [5],inactive
CCCCCCCCNCc1ccc(CNC(=O)c2csc3nc[nH]c(=O)c23)cc1,MBC,[6],> 100 µM
same,MIC50,Pseudomonas aeruginosa,inactive
same,MIC90,Pseudomonas aeruginosa,inactive
same,MIC50,Acinetobacter baumannii,62 µM
same,MIC90,Acinetobacter baumannii,95 µM
same,MIC50,Staphylococcus aureus,31 µM
same,MIC90,Staphylococcus aureus,36 µM
same,IC50,[2],24 nM
same,IC50,[3],60 nM
same,Activity,[4],Active
same,Activity,Enterococcus faecalis [5],Active
same,MBC99.9,Escherichia coli [7],inactive
same,MIC50,Klebsiella pneumoniae,inactive
same,MIC90,Klebsiella pneumoniae,inactive
same,MIC50,Escherichia coli [8],inactive
same,MIC90,Escherichia coli [8],inactive
same,MIC50,Salmonella enteritidis,inactive
same,MIC90,Salmonella enteritidis,inactive
same,MIC50,[9],78 µM
same,MIC90,[9],> 100 µM
same,MIC50,Enterococcus faecalis [10],inactive
same,MIC90,Enterococcus faecalis [10],inactive
